This note sets out measurements from PubChem BioAssay.

Calls of active or inactive are those of the source. Cut-off read from the data, not from the text of the source, unless noted: active = inhibition above about 30%; inactive = the rest.

Assay [1] is described as follows: reduced viability of SK-BR-3 breast cancer cells – cell-based, 24 h, human, pilot screen (AID 572;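 active = viability at or below 10% of carrier control in both of two separate runs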;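 note: compound exposure lasted between 18 and 24 h rather than exactly 24 h; 100% = carrier-treated control wells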). As to conditions: SK-BR-3 viability, CellTiter-Glo luminescence, at 10 µM, stronger effect = lower value.
Assay [2] is described as follows: HUVEC growth inhibition – cell-based, human, primary screen (AID 575;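 active = viability at or below 30% in both replicate assays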;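 note: 100% = median of untreated cell wells with 0.1% DMSO on each plate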). As to conditions: HUVEC proliferation, CellTiter-Glo luminescence, 72 h; at 10 µM; stronger effect = lower value. Put shortly: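 Assay system: Primary human umbilical vein endothelial cells | Quantity: 1250 cells per well | Medium: Supplemented EBM, 2% fetal bovine serum | Detection: CellTiter-Glo luminescence measuring cellular ATP | Read-out: % viability vs DMSO wells | Plate: Collagen-coated 384-well format | Times: 72 h exposure, 37 °C, 5% CO2, 30 min RT equilibration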

A short description of assay [3]: H69AR cell proliferation blockers – human, duplicate replicates, primary screen (AID 580;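 active = viability at or under a set limit in both replicates, limit being median viability minus 3 SD, cut at about 48% in these data, passing the limit was not always enough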;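 note: 100% = mean luminescence of untreated wells and 0% = no signal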). As to conditions: H69AR lung tumor cells viability, ATP luminescence, 72 h; at 10 µM; stronger effect = lower value.
A short description of assay [4]: MRP1 drug-resistance reversers in H69AR cells – cell-based, doxorubicin co-treatment, pilot screen (AID 601;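 active = viability loss from added drug above about 55%, and viability with drug at most 40%, in both replicates, limit read from the data, passing the limit was not always enough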). As to conditions: CellTiter-Glo, 72 h, at 10 µM; for differential viability (reversal): stronger effect = higher value.
The nature of assay [5]: yeast transport mutant growth inhibition pilot in 384-well plates, post-Golgi transport modulator project (AID 636; in the data active = inhibition above about 31%). As to conditions: absorbance 615 nm, about 18 h, stronger effect = higher value.
The nature of assay [6]: growth suppression of yeast trafficking mutant, preliminary HTS, modulators of trafficking downstream of Golgi apparatus project, 1536-format plate, OD 615 nm (AID 637). To be noted: yeast transport mutant growth, absorbance 615 nm, 18 h; stronger effect = higher value.
Where [7] appears, read: H69AR cells + 2 uM doxorubicin, measured here: viability with 2 uM doxorubicin, stronger effect = lower value.
The mark [8] stands for this setting: H69AR cells, compound alone cytotoxicity.

`c1coc(CN(Cc2cccs2)Cc2nnnn2C2CCCCC2)c1`: the viability in assay [1] is 74% (inactive); in assay [2], 83.2% (inactive); in assay [3], 75.7% (inactive); in assay [4] (setting [7]), 80.4%; in assay [4] (setting [8]) it was 75.7%. In addition, the differential viability (reversal) in assay [4] (H69AR cells + 2 uM doxorubicin) was -4.73% (inactive). The figures for the inhibition in assay [5] and in assay [6] were -3.84% (inactive) and 0% (inactive), respectively.
Turning to `COC(=O)c1ccc(C2C(C#N)=C(N)Oc3cc(C)n(C)c(=O)c32)cc1` (centres undefined), the viability was 104% (inactive) in assay [1]; 95.5% (inactive) in assay [2]; 97.8% (inactive) in assay [3]; 95.4% in assay [4] (setting [7]); 97.8% in assay [4] (setting [8]). Further, in assay [4] (H69AR cells + 2 uM doxorubicin), the differential viability (reversal) is 2.3% (inactive). Also, the values for the inhibition in assay [5] and in assay [6] were -0.82% (inactive) and -3.23% (inactive), respectively.
Turning to `O=C(CSc1nnc(Cc2ccccc2)n1-c1cccc(Cl)c1)N1CCOCC1`, the viability in assay [1] is 106% (inactive); in assay [2] it was 94.2% (inactive); in assay [3], 85.6% (inactive); in assay [4] (setting [7]), 81.3%; in assay [4] (setting [8]), 85.6%. Also, the differential viability (reversal) in assay [4] (H69AR cells + 2 uM doxorubicin) was 4.24% (inactive). For the same compound, the values for the inhibition in assay [5] and in assay [6] were -4.8% (inactive) and -7.64% (inactive), respectively.
As for `Fc1ccccc1Cn1nnc2c(-n3ccnc3)ncnc21`, the viability in assay [1] is 115% (inactive); in assay [2], 99.9% (inactive); in assay [3], 92.3% (inactive); in assay [4] (setting [7]) it was 77.1%; in assay [4] (setting [8]), 92.3%. In addition, in assay [4] (H69AR cells + 2 uM doxorubicin), the differential viability (reversal) is 15.2% (inactive). The figures for the inhibition in assay [5] and in assay [6] were -3.01% (inactive) and -3.71% (inactive), respectively.
For the compound `Cc1nn(C(=O)c2ccccc2)c2c1C(=O)CC(C)(C)C2`, the viability was 76% (inactive) in assay [1]; 95.8% (inactive) in assay [2]; 94.7% (inactive) in assay [3]; 93.4% in assay [4] (setting [7]); 94.7% in assay [4] (setting [8]). The differential viability (reversal) in assay [4] (H69AR cells + 2 uM doxorubicin) is 1.29% (inactive). Moreover, the inhibition was -7.12% (inactive) in assay [5] and 0.73% (inactive) in assay [6].
`O=C(O)c1cc2cc(F)ccc2[nH]1`: the viability is 110% (inactive) in assay [1]; 78.4% (inactive) in assay [2]; 94.5% (inactive) in assay [3]; 112% in assay [4] (setting [7]); 94.5% in assay [4] (setting [8]). In assay [4] (H69AR cells + 2 uM doxorubicin), the differential viability (reversal) is -17.1% (inactive). Also, the results for the inhibition in assay [5] and in assay [6] were -1.82% (inactive) and -4.67% (inactive), respectively.
Regarding `CCCC1(CCC)NC(=O)NC1=O`, the viability in assay [1] was 121% (inactive); in assay [2], 94.7% (inactive); in assay [3], 98.2% (inactive); in assay [4] (setting [7]) it was 98.1%; in assay [4] (setting [8]), 98.2%. Further, the differential viability (reversal) in assay [4] (H69AR cells + 2 uM doxorubicin) was 0.09% (inactive). Also, the values for the inhibition in assay [5] and in assay [6] were -0.26% (inactive) and 0.66% (inactive), respectively.
Turning to `COc1ccc(C(=O)CSc2nnc(-c3ccc(C)cc3)o2)cc1`, the viability in assay [1] is 97% (inactive); in assay [2], 110% (inactive); in assay [3], 86.4% (inactive); in assay [4] (setting [7]), 89%; in assay [4] (setting [8]) it was 86.4%. Also, in assay [4] (H69AR cells + 2 uM doxorubicin), the differential viability (reversal) is -2.64% (inactive). The inhibition in assay [5] is 4% (inactive); in assay [6], 5.09% (inactive).
Turning to `CC(=O)Nc1c(O)n(C)c2ccccc12`, the viability in assay [1] is 65% (inactive); in assay [2], 103% (inactive); in assay [3], 96.3% (inactive); in assay [4] (setting [7]), 111%; in assay [4] (setting [8]) it was 96.3%. Moreover, the differential viability (reversal) in assay [4] (H69AR cells + 2 uM doxorubicin) is -14.5% (inactive). In addition, the inhibition in assay [5] was -5.75% (inactive); in assay [6], 4.55% (inactive).
For the compound `CCn1c(SCC(=O)Nc2ccc3c(c2)OCO3)nnc1-c1ccccc1O`, the viability in assay [1] is 96% (inactive); in assay [2], 92% (inactive); in assay [3] it was 101% (inactive); in assay [4] (setting [7]), 87.2%; in assay [4] (setting [8]), 101%. Moreover, in assay [4] (H69AR cells + 2 uM doxorubicin), the differential viability (reversal) is 13.5% (inactive). The inhibition in assay [5] was -1.69% (inactive); in assay [6], -0.33% (inactive).
`COc1ccc(OC)c(S(=O)(=O)N2CCC(C(=O)NCc3ccccc3OC)CC2)c1`: the viability was 101% (inactive) in assay [1]; 97.5% (inactive) in assay [2]; 103% (inactive) in assay [3]; 103% in assay [4] (setting [7]); 103% in assay [4] (setting [8]). Further, the differential viability (reversal) in assay [4] (H69AR cells + 2 uM doxorubicin) was -0.525% (inactive). Besides, the inhibition in assay [5] is 0.55% (inactive); in assay [6], -4.03% (inactive).
On to `CCc1cn([C@H]2C[C@H](O)[C@@H](CO)O2)c(=O)[nH]c1=O`, for which the viability was 120% (inactive) in assay [1]; 93.2% (inactive) in assay [2]; 85.9% (inactive) in assay [3]; 76.6% in assay [4] (setting [7]); 85.9% in assay [4] (setting [8]). Further, the differential viability (reversal) in assay [4] (H69AR cells + 2 uM doxorubicin) is 9.33% (inactive). In addition, the results for the inhibition in assay [5] and in assay [6] were -0.26% (inactive) and 7.5% (inactive), respectively.
Take `CC(C)c1nc(NCC2CCCO2)c(C#N)c2c1COC(C)(C)C2` (centres undefined): the viability in assay [1] was 95% (inactive); in assay [2] it was 74.9% (inactive); in assay [3] it was 89.1% (inactive); in assay [4] (setting [7]), 84.4%; in assay [4] (setting [8]), 89.1%. The differential viability (reversal) in assay [4] (H69AR cells + 2 uM doxorubicin) is 4.7% (inactive). Moreover, the inhibition in assay [5] was -9.86% (inactive); in assay [6], 13.9% (inactive).
For `CC(=O)Nc1c(O)[nH]c2ccccc12`, the viability is 105% (inactive) in assay [1]; 102% (inactive) in assay [2]; 93.6% (inactive) in assay [3]; 94.7% in assay [4] (setting [7]); 93.6% in assay [4] (setting [8]). Moreover, the differential viability (reversal) in assay [4] (H69AR cells + 2 uM doxorubicin) was -1.07% (inactive). Also, the inhibition is -8.49% (inactive) in assay [5] and 6.36% (inactive) in assay [6].
With `O=C(CSc1nnc(-c2ccccc2Br)o1)Nc1cccc2ccccc12`, the viability was 89% (inactive) in assay [1]; 101% (inactive) in assay [2]; 105% (inactive) in assay [3]; 81.2% in assay [4] (setting [7]); 105% in assay [4] (setting [8]). The differential viability (reversal) in assay [4] (H69AR cells + 2 uM doxorubicin) was 24.2% (inactive). The results for the inhibition in assay [5] and in assay [6] were 0.39% (inactive) and -4.43% (inactive), respectively.
Consider `O=C(NC1CCCCC1)c1nc2c(nnn2Cc2ccccc2Cl)c(=O)[nH]1`, for which the viability in assay [1] is 77% (inactive); in assay [2], 104% (inactive); in assay [3], 110% (inactive); in assay [4] (setting [7]), 98.4%; in assay [4] (setting [8]), 110%. The differential viability (reversal) in assay [4] (H69AR cells + 2 uM doxorubicin) is 12% (inactive). The inhibition is -6.58% (inactive) in assay [5] and -7.58% (inactive) in assay [6].
For the compound `COc1ccc(CCNc2oc(COc3ccc(F)cc3)nc2C#N)cc1`, the viability in assay [1] was 164% (inactive); in assay [2] it was 76.2% (inactive); in assay [3] it was 93.7% (inactive); in assay [4] (setting [7]), 91.1%; in assay [4] (setting [8]) it was 93.7%. The differential viability (reversal) in assay [4] (H69AR cells + 2 uM doxorubicin) is 2.54% (inactive). The inhibition in assay [5] is -4.73% (inactive); in assay [6], 1.27% (inactive).
For the compound `Cn1c(Cc2ccccc2)nnc1SCC(=O)N1CCOCC1`, the viability in assay [1] was 91% (inactive); in assay [2], 95.6% (inactive); in assay [3], 101% (inactive); in assay [4] (setting [7]), 94.8%; in assay [4] (setting [8]) it was 101%. The differential viability (reversal) in assay [4] (H69AR cells + 2 uM doxorubicin) is 6.17% (inactive). Moreover, the inhibition in assay [5] was -1.08% (inactive); in assay [6], 28.7% (inactive).
For the compound `CC1(C)C2CCC1(C)C(OC(=O)CSc1nc(N)cc(=O)[nH]1)C2` (centres undefined), the viability is 104% (inactive) in assay [1]; 94.2% (inactive) in assay [2]; 92.8% (inactive) in assay [3]; 86.1% in assay [4] (setting [7]); 92.8% in assay [4] (setting [8]). In assay [4] (H69AR cells + 2 uM doxorubicin), the differential viability (reversal) was 6.73% (inactive). Further, the inhibition in assay [5] was -2.53% (inactive); in assay [6], -6.91% (inactive).
In the case of `CN(c1ccccc1C(=O)NCC1CCCO1)S(C)(=O)=O` (centres undefined), the viability in assay [1] is 67% (inactive); in assay [2] it was 103% (inactive); in assay [3], 101% (inactive); in assay [4] (setting [7]), 90%; in assay [4] (setting [8]), 101%. In assay [4] (H69AR cells + 2 uM doxorubicin), the differential viability (reversal) was 11.2% (inactive). Also, the inhibition is -4.11% (inactive) in assay [5] and 2.36% (inactive) in assay [6].
On to `CCCc1cc(=O)[nH]c(Nc2ccc(OC)c(Cl)c2)n1`, for which the viability in assay [1] was 115% (inactive); in assay [2], 76.1% (inactive); in assay [3], 70.6% (inactive); in assay [4] (setting [7]) it was 78.2%; in assay [4] (setting [8]) it was 70.6%. Moreover, the differential viability (reversal) in assay [4] (H69AR cells + 2 uM doxorubicin) was -7.59% (inactive). Also, the inhibition in assay [5] is -3.51% (inactive); in assay [6], 4.43% (inactive).
Consider `CSC1=C(C#N)C(C)CC(=O)N1` (centres undefined), for which the viability is 91% (inactive) in assay [1]; 107% (inactive) in assay [2]; 115% (inactive) in assay [3]; 105% in assay [4] (setting [7]); 115% in assay [4] (setting [8]). Besides, the differential viability (reversal) in assay [4] (H69AR cells + 2 uM doxorubicin) is 9.97% (inactive). Besides, the inhibition in assay [5] was -7.81% (inactive); in assay [6], 2.18% (inactive).
For `O=C(CCCSc1nc2ccccc2s1)NC1=NCCS1`, the viability in assay [1] was 86% (inactive); in assay [2], 102% (inactive); in assay [3], 93.7% (inactive); in assay [4] (setting [7]) it was 97.8%; in assay [4] (setting [8]), 93.7%. Besides, the differential viability (reversal) in assay [4] (H69AR cells + 2 uM doxorubicin) was -4.02% (inactive). Moreover, the inhibition was -7.53% (inactive) in assay [5] and 1.82% (inactive) in assay [6].
